Experimental findings from ChEMBL document CHEMBL1143032, “The concise synthesis of chalcone, indanone and indenone analogues of combretastatin A4” (Bioorg Med Chem, 2007) are described below.

One assay relates to CA46. Put plainly: Growth inhibition of CA46 cells. In kind it is functional. Particulars: Homo sapiens.
Assay [1] is described as follows: Inhibition of bovine brain tubulin polymerization. Set-up: species or system Bos taurus. The gist of the method: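 Tubulin assembly assay. The parameter measured was inhibition of the extent of assembly.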
The test system of a further assay is MCF7. Put plainly: Growth inhibition of MCF7 cells after 48 hrs. The assay is classed as functional. Particulars: Homo sapiens, MCF7, 48 h.

pIC50: −log10 of the molar value.

Turning to `COc1ccc(-c2[nH]c3cc(OC)ccc3c2C(=O)c2cc(OC)c(OC)c(OC)c2)cc1`, it took 45 nM to inhibit growth in the assay with CA46 by half (GI50). As to `COc1ccc(/C=C(\C(=O)c2cc(OC)c(OC)c(OC)c2)c2ccc(OC)cc2)cc1`, in assay [1], the pIC50 is 5.18. Also, in the assay on MCF7, the GI50 is more than 1000 nM. `COc1ccc(C2=C(C(=O)c3cc(OC)c(OC)c(OC)c3)C(=O)c3cc(OC)c(OC)c(OC)c32)cc1O` gave a pIC50 in assay [1] of 4.70. The compound `COc1ccc(C2=C(C(=O)c3cc(OC)c(O)c(OC)c3)c3cc(O)c(OC)cc3C2=O)cc1O` showed a pIC50 in assay [1] of 4.44. For `COc1ccc(/C=C(/C(=O)c2cc(OC)c(OC)c(OC)c2)c2ccc(OC)cc2)cc1`, the pIC50 in assay [1] was 5.60. Moreover, the GI50 in the assay on MCF7 was more than 1000 nM. Consider `COc1ccc(/C=C\c2cc(OC)c(OC)c(OC)c2)cc1O` [COMBRETASTATIN A4], for which the GI50 in the assay with MCF7 came out at 26 nM. In other words, the double-digit nanomolar range.
